Experimental data published in PubChem BioAssay.
Calls of active or inactive are those of the source.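 How the source made its calls, unless noted: active means viability loss from added drug above about 55%, and viability with drug at most 40%, in both replicates (limit read from the data, passing the limit was not always enough); inconclusive means both conditions met in only one replicate; inactive means neither replicate meets both conditions.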

Legend:
[1] = reducers of endogenous Her2 protein level, primary screen, SKBR3 breast tumor cells, AlphaScreen, ATP viability (AID 461;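 active means Her2 level under about 52% in both replicate screens, with viability over 70% of control, limit read from the data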;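 on Her2 level: lower value means less Her2 protein in the cells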;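 on viability: percent of carrier control wells set as 100% viability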); details: 18-24 h, measured here: SKBR3 viability, ATP luminescence, at 10 µM
[2] = molecular target: Receptor tyrosine-protein kinase erbB-2 (Homo sapiens) (UniProt P04626); assay: as above; details: 18-24 h, at 10 µM, stronger effect = lower value
[3] = SK-BR-3 cell growth inhibitors, pilot screen, 24 h, human (AID 572;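 active means viability at or below 10% of carrier control in both of two separate runs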;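 further: compound exposure lasted between 18 and 24 h rather than exactly 24 h; 100% = carrier-treated control wells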); details: SK-BR-3 viability, CellTiter-Glo luminescence, at 10 µM, stronger effect = lower value
[4] = HUVEC growth inhibition – cell-based, human, primary screen (AID 575;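 active means viability at or below 30% in both replicate assays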;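 further: 100% = median of untreated cell wells with 0.1% DMSO on each plate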); details: HUVEC proliferation, CellTiter-Glo luminescence, 72 h; at 10 µM; stronger effect = lower value
Method in brief: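 Assay system: primary human umbilical vein endothelial cells / Buffer or medium: endothelial basal medium with 2% FBS plus growth supplements / Compound dosing: one dose, 10 µM final, 0.1% DMSO / Timing: 72 h treatment at 37 °C / Signal: CTG luminescence / Benchmarks: 32 DMSO-only cell-control wells (high), 32 MePR drug-control wells (low) per plate / Plate: collagen-coated 384-well format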

[5] = growth inhibitors of H69AR lung tumor, primary screen, human, duplicate replicates (AID 580;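 active means viability at or under a set limit in both replicates, limit being median viability minus 3 SD, cut at about 48% in these data, passing the limit was not always enough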;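 further: 100% = mean luminescence of untreated wells and 0% = no signal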); details: H69AR lung tumor cells viability, ATP luminescence, 72 h; at 10 µM; stronger effect = lower value
[6] = reversal of MRP1-mediated doxorubicin resistance, pilot screen, H69AR cells, doxorubicin co-treatment (AID 601); details: CellTiter-Glo, 72 h, at 10 µM; for differential viability (reversal): stronger effect = higher value
[7] = 384-well plate pilot, post-Golgi transport modulator project, inhibition of yeast transport mutant growth (AID 636; in the data active means inhibition above about 31%); details: absorbance 615 nm, about 18 h, stronger effect = higher value
[8] = growth suppression of yeast trafficking mutant, preliminary HTS, modulators of trafficking downstream of Golgi apparatus project, 1536-format plate, OD 615 nm (AID 637; in the data active means inhibition above about 30%); details: yeast transport mutant growth, absorbance 615 nm, 18 h; stronger effect = higher value
[9] = H69AR cells + 2 uM doxorubicin, measured here: viability with 2 uM doxorubicin, stronger effect = lower value
[10] = H69AR cells, compound alone cytotoxicity

Receptor tyrosine-protein kinase erbB-2 (Homo sapiens), sequence (P04626 whole entry, looked up): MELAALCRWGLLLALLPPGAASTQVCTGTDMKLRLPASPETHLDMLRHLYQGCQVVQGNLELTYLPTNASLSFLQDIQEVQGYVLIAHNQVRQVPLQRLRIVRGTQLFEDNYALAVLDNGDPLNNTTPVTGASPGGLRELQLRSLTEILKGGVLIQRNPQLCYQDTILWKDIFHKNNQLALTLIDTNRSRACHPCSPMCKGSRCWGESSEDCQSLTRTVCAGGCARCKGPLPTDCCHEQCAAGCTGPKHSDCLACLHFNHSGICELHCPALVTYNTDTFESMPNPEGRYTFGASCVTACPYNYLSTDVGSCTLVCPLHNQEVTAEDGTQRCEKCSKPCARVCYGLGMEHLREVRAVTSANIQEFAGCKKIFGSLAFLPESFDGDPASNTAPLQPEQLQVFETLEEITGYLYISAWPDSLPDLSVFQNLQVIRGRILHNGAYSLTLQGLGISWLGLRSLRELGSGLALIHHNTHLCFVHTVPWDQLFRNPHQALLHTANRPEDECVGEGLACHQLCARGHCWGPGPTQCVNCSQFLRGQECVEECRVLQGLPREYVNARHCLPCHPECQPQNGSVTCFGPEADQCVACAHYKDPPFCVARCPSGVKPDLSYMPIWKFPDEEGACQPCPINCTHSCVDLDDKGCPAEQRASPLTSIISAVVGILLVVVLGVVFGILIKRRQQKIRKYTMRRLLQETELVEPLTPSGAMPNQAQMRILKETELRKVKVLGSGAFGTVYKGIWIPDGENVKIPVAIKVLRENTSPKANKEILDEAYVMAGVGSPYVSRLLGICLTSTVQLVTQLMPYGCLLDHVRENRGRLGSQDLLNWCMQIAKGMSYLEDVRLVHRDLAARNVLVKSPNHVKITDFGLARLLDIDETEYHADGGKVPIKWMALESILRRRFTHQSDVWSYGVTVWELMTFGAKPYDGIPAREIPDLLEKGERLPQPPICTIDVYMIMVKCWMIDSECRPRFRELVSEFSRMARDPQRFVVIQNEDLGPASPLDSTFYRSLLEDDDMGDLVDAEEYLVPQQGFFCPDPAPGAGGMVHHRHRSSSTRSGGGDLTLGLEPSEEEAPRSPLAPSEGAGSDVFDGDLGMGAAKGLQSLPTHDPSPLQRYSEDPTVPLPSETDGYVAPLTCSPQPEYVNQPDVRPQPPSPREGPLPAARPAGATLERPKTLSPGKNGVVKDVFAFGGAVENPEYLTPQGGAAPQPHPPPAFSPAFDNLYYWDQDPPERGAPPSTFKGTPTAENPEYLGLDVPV

SMILES	viability [1] [%]	Her2 level [2]	viability [3]	viability [4]	viability [5]	differential viability (reversal) ([6]; H69AR cells + 2 uM doxorubicin)	viability [6, 9] [%]	viability [6, 10] [%]	inhibition [7]	inhibition [8]
CC(NC(=O)Cc1cccs1)c1ccc2c(c1)OCO2 (stereo not given)	125	81.5% (inactive)	125% (inactive)	108% (inactive)	99.9% (inactive)	13.7% (inactive)	86.2	99.9	-4.67% (inactive)	-0.66% (inactive)
O=C1CC(N2CCN(c3ccc(Cl)c(Cl)c3)CC2)C(=O)N1 (stereo not given)	67.5	103% (inactive)	67.5% (inactive)	76.5% (inactive)	107% (inactive)	18.3% (inactive)	89.1	107	-2.84% (inactive)	27.7% (inactive)
NC1=NC(c2ccc(Br)cc2)n2c(nc3ccccc32)N1 (stereo not given)	90	82% (inactive)	90% (inactive)	75.5% (inactive)	81.4% (inactive)	4.81% (inactive)	76.6	81.4	-5.13% (inactive)	-6% (inactive)
COc1ccc(-c2nnc(SCCC(=O)O)n2-c2ccccc2)cc1	113	96.5% (inactive)	113% (inactive)	96.1% (inactive)	95.2% (inactive)	-2.17% (inactive)	97.3	95.2	-0.53% (inactive)	-0.49% (inactive)
CCOc1ccc(C(c2nnnn2Cc2ccccc2)N2CCN(C(=O)c3ccco3)CC2)cc1 (stereo not given)	92.5	106% (inactive)	92.5% (inactive)	85.8% (inactive)	98.3% (inactive)	-4.47% (inactive)	103	98.3	0.53% (inactive)	-1.9% (inactive)
CC12CN3CC(C)(CN(C1)C3c1cc(Br)ccc1O)C2=O (stereo not given)	95.5	124% (inactive)	95.5% (inactive)	87% (inactive)	100% (inactive)	1.15% (inactive)	98.9	100	-0.65% (inactive)	-3.83% (inactive)
COCCNC(=O)c1c(N)n(CCC2=CCCCC2)c2nc3ccccc3nc12	102	92% (inactive)	102% (inactive)	78.3% (inactive)	89% (inactive)	10.8% (inactive)	78.2	89	-6.03% (inactive)	-2.38% (inactive)
COc1ccc(OC)c(NC(=O)CSc2nc3ccccc3c(=O)n2CCNC(C)=O)c1	118	108% (inactive)	118% (inactive)	95.4% (inactive)	80.7% (inactive)	64.1% (active)	16.6	80.7	-1.58% (inactive)	0.32% (inactive)
NC(=O)c1c(NC(=O)CN2CCCC2)sc2c1CCCC2	104	114% (inactive)	104% (inactive)	95.9% (inactive)	91.3% (inactive)	4.73% (inactive)	86.6	91.3	-0.8% (inactive)	-5.57% (inactive)
CCc1nnc(NC(=O)CSc2nnc(CSc3nc(C)cc(C)n3)n2CC)s1	100	116% (inactive)	100% (inactive)	84.1% (inactive)	88.7% (inactive)	1.79% (inactive)	86.9	88.7	0.77% (inactive)	22.5% (inactive)
Cc1cc(NC(=O)NC(=O)c2cccc(OC(F)(F)C(F)F)c2)n[nH]1	99.5	94% (inactive)	99.5% (inactive)	80.4% (inactive)	85.2% (inactive)	-12.8% (inactive)	98	85.2	-3.73% (inactive)	20% (inactive)
Cc1cccc(-c2cc3nc4c(c(N5CCC6(CC5)OCCO6)n3n2)CCCC4)c1	80.5	100% (inactive)	80.5% (inactive)	77.8% (inactive)	83.9% (inactive)	-9.12% (inactive)	93	83.9	-2.13% (inactive)	9.37% (inactive)
COc1ccc2nc(CC(C)(C)CC(=O)O)c[n+]([O-])c2c1	109	95.5% (inactive)	109% (inactive)	106% (inactive)	99.2% (inactive)	9.58% (inactive)	89.6	99.2	-2.7% (inactive)	5.08% (inactive)
Nc1nnc(SCC(=O)N2CCc3ccccc32)n1-c1ccccc1	102	80% (inactive)	102% (inactive)	82% (inactive)	101% (inactive)	6.62% (inactive)	94.5	101	-4.8% (inactive)	0.32% (inactive)
COCCN(CC(=O)NCc1ccccc1)C(=O)CCC(=O)Nc1ccccn1	112	90.5% (inactive)	112% (inactive)	103% (inactive)	92.9% (inactive)	1.44% (inactive)	91.5	92.9	-4.8% (inactive)	1.94% (inactive)
O=C1N(c2ccccc2)C2CS(=O)(=O)CC2N1c1ccc(Br)cc1 (stereo not given)	102	88.5% (inactive)	102% (inactive)	97.7% (inactive)	101% (inactive)	17.5% (inactive)	83.2	101	-6.4% (inactive)	-0.95% (inactive)

SMILES	viability [1] [%]	Her2 level [2]	viability [3]	viability [4]	viability [5]	differential viability (reversal) ([6]; H69AR cells + 2 uM doxorubicin)	viability [6, 9] [%]	viability [6, 10] [%]	inhibition [7]	inhibition [8]
N#Cc1nc(-c2ccco2)oc1NCCc1ccccc1	92.5	98.5% (inactive)	92.5% (inactive)	90.6% (inactive)	97.4% (inactive)	14.8% (inactive)	82.6	97.4	-5.58% (inactive)	-10.5% (inactive)
Cc1nnc(SCC(=O)NCCN2C(=O)CSC2=O)s1	96.5	102% (inactive)	96.5% (inactive)	114% (inactive)	98.3% (inactive)	-1.88% (inactive)	100	98.3	-3.24% (inactive)	0.63% (inactive)
COc1ccc(-c2nc(C#N)c(NCCCN(C)C)o2)cc1OC	95	111% (inactive)	95% (inactive)	102% (inactive)	96.2% (inactive)	3.08% (inactive)	93.1	96.2	-0.26% (inactive)	-5% (inactive)
CN(c1ccccc1)S(=O)(=O)c1ccc(C(=O)OCC(=O)NCc2ccco2)cc1	95.5	112% (inactive)	95.5% (inactive)	88.5% (inactive)	74.4% (inactive)	-10.4% (inactive)	84.8	74.4	2.03% (inactive)	16.4% (inactive)
O=C(c1cnn2c(C(F)F)cc(C3CC3)nc12)N1CCOCC1	104	102% (inactive)	104% (inactive)	107% (inactive)	113% (inactive)	19.2% (inactive)	93.5	113	-3.29% (inactive)	-10.2% (inactive)
COc1ccc(CCNC(=O)c2cc(-c3cc(C)c(C)cc3O)n[nH]2)cc1OC	93.5	87.5% (inactive)	93.5% (inactive)	86.6% (inactive)	77% (inactive)	1.53% (inactive)	75.5	77	-3.82% (inactive)	-4% (inactive)
CCCn1c(=N)n(CC(=O)c2cccs2)c2ccccc21	92	106% (inactive)	92% (inactive)	93.2% (inactive)	91% (inactive)	-1.29% (inactive)	92.3	91	-7.33% (inactive)	-4.19% (inactive)
CN(Cc1ccco1)C(=O)Cn1c(=O)oc2cc(S(=O)(=O)NCc3ccccc3)ccc21	92	85.5% (inactive)	92% (inactive)	96.4% (inactive)	89.8% (inactive)	-3.67% (inactive)	93.4	89.8	-2.67% (inactive)	1.8% (inactive)
O=C(OCN1C(=O)c2ccccc2C1=O)c1ccc2c(=O)n3c(nc2c1)CCC3	109	85.5% (inactive)	109% (inactive)	112% (inactive)	96.7% (inactive)	-0.565% (inactive)	97.2	96.7	-4.73% (inactive)	14.8% (inactive)
CCOc1ccc(S(=O)(=O)n2nc(C)cc2C)c2ccccc12	83.5	89.5% (inactive)	83.5% (inactive)	71.2% (inactive)	79.7% (inactive)	2.17% (inactive)	77.6	79.7	-1.03% (inactive)	2% (inactive)
COC(=O)c1cc(-c2c(C)oc3cc(O)ccc3c2=O)c(C)o1	100	90.5% (inactive)	100% (inactive)	91.3% (inactive)	84.9% (inactive)	-6.25% (inactive)	91.1	84.9	-4.94% (inactive)	-1.27% (inactive)
Cc1ccc(CNC(=O)C2CCN(S(=O)(=O)c3c(C)noc3C)CC2)cc1	100	102% (inactive)	100% (inactive)	106% (inactive)	104% (inactive)	6.84% (inactive)	97.4	104	-0.53% (inactive)	-4.44% (inactive)
Cc1ccc(S(=O)(=O)N2CCC(C(=O)N3CCC[C@H]3C(=O)NCc3ccccc3)CC2)cc1	117	103% (inactive)	117% (inactive)	101% (inactive)	90.8% (inactive)	-5.42% (inactive)	96.2	90.8	-4.81% (inactive)	-0.66% (inactive)
CSC1=NCCN1C(=O)c1ccc(S(=O)(=O)N2CCCC2)cc1	111	107% (inactive)	111% (inactive)	91.2% (inactive)	91.3% (inactive)	-1.11% (inactive)	92.4	91.3	0.77% (inactive)	-3.17% (inactive)
Cc1ccc(NC2c3ncccc3C(=O)N2C2CCCCC2)cc1C (stereo not given)	98.5	94.5% (inactive)	98.5% (inactive)	91.7% (inactive)	92.7% (inactive)	-4.25% (inactive)	97	92.7	-3.78% (inactive)	11.5% (inactive)
